In ChEMBL document CHEMBL3393040, “An Orally Available BACE1 Inhibitor That Affords Robust CNS Aβ Reduction without Cardiovascular Liabilities” (ACS Med Chem Lett, 2015):
The source made the active and inactive calls. No cut-off for these calls is given here.

What was measured:
Beta-secretase 1 [1] = target: T1, Beta-secretase 1 (Homo sapiens, UniProt P56817); assay: Inhibition of BACE1 in HEK293 cells stably expressing APPSW assessed as reduction in Abeta40 level incubated overnight at 0.0005 to 10 uM by ELISA method; type: cell-based
T1 sequence (P56817 whole entry): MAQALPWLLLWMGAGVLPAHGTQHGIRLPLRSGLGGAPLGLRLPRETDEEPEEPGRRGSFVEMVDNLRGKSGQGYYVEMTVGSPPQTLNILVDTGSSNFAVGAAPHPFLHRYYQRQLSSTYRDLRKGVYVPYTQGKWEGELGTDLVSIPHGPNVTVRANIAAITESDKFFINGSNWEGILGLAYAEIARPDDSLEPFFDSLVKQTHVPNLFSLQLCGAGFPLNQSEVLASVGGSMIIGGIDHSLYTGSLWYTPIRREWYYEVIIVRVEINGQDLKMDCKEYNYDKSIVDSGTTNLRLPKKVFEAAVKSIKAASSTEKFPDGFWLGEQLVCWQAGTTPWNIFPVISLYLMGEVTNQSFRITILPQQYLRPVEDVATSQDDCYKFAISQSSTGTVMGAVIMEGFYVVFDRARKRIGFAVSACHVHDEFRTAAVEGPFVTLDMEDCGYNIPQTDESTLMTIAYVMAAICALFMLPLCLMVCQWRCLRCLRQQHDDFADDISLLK

Rattus norvegicus [2] = assay: Reduction in Abeta40 level in Sprague-Dawley rat CSF at 3 mg/kg, po administered as single dose by immunoassay; type: functional
Outline: (§1)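 Male Sprague–Dawley rats received a single oral dose. Aβ40 was measured in CSF and brain 4 h later and reported as % reduction. EC50 is expressed as unbound plasma concentration.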

Beta-secretase 1 [3] = target: T1, Beta-secretase 1; assay: Inhibition of human recombinant BACE1 pre-incubated with enzyme for 60 mins before fluorescent substrate addition FRET method
Rattus norvegicus [4] = assay: Reduction in Abeta40 level in Sprague-Dawley rat CSF at 3 mg/kg, po administered as single dose after 4 hrs by immunoassay; type: functional, organism-based; parameters: dose 3 mg/kg; outline: as §1
Rhesus monkey = assay: Reduction in Abeta40 level in rhesus monkey CSF at 5 mg/kg, po administered as single dose by ELISA method; type: functional, organism-based; parameters: dose 5 mg/kg; conditions: Macaca mulatta
Outline: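 Rhesus monkey time-course PD study after a 5 mg/kg oral dose, with CSF Aβ40 followed over time. An indirect response PK–PD model generated the in vivo unbound plasma IC50.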

Rattus norvegicus [5] = assay: Reduction in Abeta40 level in Sprague-Dawley rat CSF at 10 mg/kg, po administered as single dose by immunoassay; type: functional; outline: as §1

Row | IC50 (Beta-secretase 1 [1]) [nM] | IC50 (Beta-secretase 1 [3]) [nM] | Compound | also measured
1 | 4 |  | NC1=N[C@@]2(CO1)c1cc(-c3cccnc3F)ccc1Oc1c2cc(N2CCC(F)(F)C2)nc1F | 
2 | 6.5 | 0.4 | NC1=N[C@@]2(CO1)c1cc(-c3cccnc3F)ccc1Oc1c2cc(-c2ccnc(F)c2)nc1F | inhibition in vivo at 3 mg/kg (Rattus norvegicus [2]): 58%
3 | 23 | 0.3 | Cc1cc(-c2cc3c(c(F)n2)Oc2ccc(-c4cccnc4F)cc2[C@@]32COC(N)=N2)on1 | 
4 | 4.8 |  | NC1=N[C@@]2(CO1)c1cc(-c3cccnc3F)ccc1Oc1c2cc(C2=CCCCO2)nc1F | 
5 | 4 | 0.3 | NC1=N[C@@]2(CO1)c1cc(-c3ncccc3F)ccc1Oc1c2cc(C2=CCCOC2)nc1F | inhibition (Rattus norvegicus [4]): Active; inhibition (Rhesus monkey): Active
6 | 6 |  | NC1=N[C@@]2(CO1)c1cc(-c3cccnc3F)ccc1Oc1c2cc(N2CCC(F)(F)CC2)nc1F | 
7 | 4 | 0.3 | NC1=N[C@@]2(CO1)c1cc(-c3cccnc3F)ccc1Oc1c2cc(C2=CCOCC2)nc1F | 
8 | 3 | 0.2 | NC1=N[C@@]2(CO1)c1cc(-c3cccnc3F)ccc1Oc1c2cc(N2CC[C@@H](F)C2)nc1F | 
9 |  |  | NC1=N[C@@]2(CO1)c1cc(-c3cccnc3F)ccc1Oc1c2cc(-c2ccncc2)nc1F | inhibition in vivo at 3 mg/kg (Rattus norvegicus [2]): 36%
10 | 12 |  | Cc1cc(-c2cc3c(c(F)n2)Oc2ccc(-c4cccnc4F)cc2[C@@]32COC(N)=N2)ccn1 | 
11 | 8 | 0.7 | NC1=N[C@@]2(CO1)c1cc(-c3cccnc3F)ccc1Oc1c2cc(-c2ccccc2)nc1F | inhibition in vivo at 10 mg/kg (Rattus norvegicus [5]): 75%
12 | 5 |  | NC1=N[C@@]2(CO1)c1cc(-c3cccnc3F)ccc1Oc1c2cc(N2CCOCC2)nc1F | inhibition in vivo at 3 mg/kg (Rattus norvegicus [2]): 69%
